The values below come from ChEMBL document CHEMBL1136442, “New anti-malarial peroxides with in vivo potency derived from spongean metabolites” (Bioorg Med Chem Lett, 2003).

Each structure is given as a SMILES string.

Assay [1] has as its system Mus musculus. Put plainly: Survival days of the treated animal to that of control animal at a dose of 10 mg/kg. In kind it is functional.
Assay [2] can be described thus: Selectivity index was determined. Type of assay: functional.
For the next assay, the system named is KB 3-1. Description: In vitro antimalarial activity against KB 3-1. In kind it is functional, cell-based. Conditions: Homo sapiens. In a few lines: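 Cytotoxicity was measured by colorimetric MTT assay, with mitomycin C as positive control.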
In assay [3] the test system is Mus musculus. Description: In vivo anti-malarial activity against Plasmodium berghei.
Another assay concerns Plasmodium falciparum. Put plainly: In vitro anti-malarial activity against Plasmodium falciparum. Type of assay: functional, organism-based. In a few lines:
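FCR3 strain (cycloguanil-resistant, Gambia) was sorbitol-synchronized and plated at ring stage (0.55% parasitemia, 2% hematocrit). Compound was added from DMSO stock diluted in complete medium (1% DMSO final). After 48 h at 37 °C, proliferation was scored on Giemsa smears, 10,000 erythrocytes per film, in triplicate. Quinine was the reference.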

For assay [4], the species on record is Mus musculus. Put plainly: In vitro anti-malarial activity in mice (Mus musculus) serum after 24 hr. Type of assay: functional, organism-based.

One may read the IC50 as the concentration that inhibits the measured activity by half. The low end stands for inhibition by little substance, the high end for a need for much substance. For orientation: ED50 means the dose that gives a 50% effect, or the effect in half of the subjects. For `CCCCCC1(OC)CCC(CC(=O)NCC)OO1` (centres undefined), the T/C in the assay on Mus musculus [1] stood at 125. In assay [2], this compound showed a Selectivity index of 25. The 50% inhibitory concentration (IC50) in the assay on KB 3-1 came out at 14 µM; in the assay on Plasmodium falciparum it was 540 nM. Moreover, the 50% effect level with Mus musculus [3] (ED50) was put at a dose of 11 mg/kg.

The compound `CCCCCC1(OC)CCC(CC(=O)O)OO1` (centres undefined) yielded a concentration for half-maximal inhibition (IC50) in the assay filed under Mus musculus [4] of over 1200 nM.

In the assay on Mus musculus [3], `C[C@@H]1CC[C@H]2[C@@H](C)C(=O)O[C@@H]3O[C@@]4(C)CC[C@@H]1[C@]32OO4` [ARTEMISININ] had an ED50 of 5 mg/kg.

For `CCCCCC1(OC)CCC(CC(=O)OC)OO1` (centres undefined), the T/C in the assay with Mus musculus [1] was 81. Moreover, the Selectivity index in assay [2] came to 360. Moreover, the ED50 with Mus musculus [3] is over 30 mg/kg.

For the compound `CCCCCC1(OC)CCC(CC(=O)NC)OO1` (centres undefined), the T/C in the assay with Mus musculus [1] worked out at 118. Besides, the Selectivity index in assay [2] was determined as 10. Further, the 50% inhibitory concentration (IC50) with KB 3-1 was determined as 5.2 µM; in the assay with Plasmodium falciparum, 520 nM.

As for `CCCCCC1(OC)CCC(CC(=O)NCCC)OO1` (centres undefined), the T/C in the assay on Mus musculus [1] amounted to 138. In assay [2], this compound yielded a Selectivity index of 39. For the same compound, the concentration for half-maximal inhibition (IC50) turned out to be 12 µM with KB 3-1 and 310 nM in the assay on Plasmodium falciparum. This compound gave an ED50 with Mus musculus [3] of 9.3 mg/kg.

For the compound `CCCCCC1(OC)CCC(CC(=O)N(CC)CC)OO1` (centres undefined), the T/C in the assay on Mus musculus [1] came to 118. For the same compound, in assay [2], the Selectivity index came to 27. Further, the values for the concentration for half-maximal inhibition (IC50) in the assay with KB 3-1 and in the assay on Plasmodium falciparum were 13 µM and 490 nM, respectively. In the assay on Mus musculus [3], the ED50 came to 20 mg/kg.

With `CCCCCC1(OC)CCC(CC(=O)N(C)C)OO1` (centres undefined), the T/C in the assay with Mus musculus [1] came to 95. For the same compound, the Selectivity index in assay [2] was 13. For the same compound, the values for the half-inhibitory concentration (IC50) with KB 3-1 and in the assay with Plasmodium falciparum were 4 µM and 310 nM, respectively. The compound also registered a 50% effective dose (ED50) in the assay with Mus musculus [3] of 13 mg/kg.
